Screening data deposited in PubChem by several laboratories.
Most compounds without a hit are left out; they make up all but 2.5% or so of the library.
Pemphigus Ab inh – blocks pemphigus antibody binding to human desmoglein-3; P32926; DSG3-coupled beads, scFv-anti-DSG3-GFP binding, flow cytometry; active compounds read low; binding (percent of control), % at 10 µM; actives 0.48% (n = 310,000);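 active = binding more than 3 SD below its plate's average and above zero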;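 also: hits lower antibody fragment binding to DSG3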
SUMO1-SIM PPI – alters human SUMO1 binding to SIM partners; P63165; inhibition, % at 20 µM; actives 0.33% (n = 360,000); SUMO1 binding to a labelled peptide, TR-FRET, 1 h; in the data active = inhibition above about 37%
UHRF1 MBD2 ctr – blocks human UHRF1 binding to methylated DNA; actives 0.75% (n = 370,000); inhibition, % at 4.4 µM; AID 687016; UHRF1 binding to methylated oligo, TR-FRET; Q96T88; in the data active = inhibition above about 21%;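 also: UHRF1 SRA domain binding a hemimethylated CpG hairpin DNA probe; 0% = median of test compound wells and 100% = reference inhibitor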
DNMT1 inh – DNMT1 (human) enzyme inhibition; P26358; inhibition (reported as % activation of signal), % at 10 µM; AID 588458; actives 0.83% (n = 360,000); DNMT1 molecular beacon, Hinp1I cleavage, fluorescence; in the data active = inhibition above about 50%
MBD2 DNA inh – inhibitors of human MBD2 binding to methylated oligonucleotide | TR-FRET | inhibition, % at 4.4 µM | actives 0.31% (n = 370,000) | AID 686964; in the data active = inhibition above about 13%
HCV NS3 hel inh – blocks Hepatitis C virus NS3 helicase unwinding; inhibition, % at 10.9 µM; actives 0.56% (n = 290,000); NS3 helicase DNA unwinding, Cy5 molecular beacon fluorescence;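 active = inhibition above the mean of all tested compounds plus 3 SD, set per campaign, cut at about 35% in these data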;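 also: 0% = DMSO wells and 100% = thioflavine S control wells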
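Compound dosing – single dose, 10.9 µM nominal final, DMSO 0.8% final · System – NS3 helicase fragment of HCV · Buffer or medium – MOPS pH 6.5, MgCl2, DTT, Tween20, BSA · Signal – Cy5 beacon fluorescence read at start and 1 h · Also added – annealed dual-labelled DNA beacon duplex, ATP-started · Schedule – 1 h at 25 °C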
Starred values were filed as active, the others as inactive.

COc1ccc(C2=CC3=C(Br)C(=O)C(C)(O)C(=O)C3=CO2)cc1 (stereo not given) was read as Pemphigus Ab inh 91, SUMO1-SIM PPI 52* and DNMT1 inh 7.
CSc1ccccc1C(=O)N1CCCC(CNC(=O)c2ccc(F)cc2)C1 (stereo not given) was read as Pemphigus Ab inh 105, SUMO1-SIM PPI 1, UHRF1 MBD2 ctr 1, DNMT1 inh 9, MBD2 DNA inh 8 and HCV NS3 hel inh 2.
Screening O=C1CCCc2cc3c(ccc4ccccc43)cc21 returned Pemphigus Ab inh 120, SUMO1-SIM PPI -1, UHRF1 MBD2 ctr 0, DNMT1 inh -5 and MBD2 DNA inh 3.
S=c1[nH]nc(COc2ccccc2)n1/N=C/C=C/c1ccco1 was read as Pemphigus Ab inh 81*, SUMO1-SIM PPI -4, UHRF1 MBD2 ctr 14, DNMT1 inh 9, MBD2 DNA inh 7 and HCV NS3 hel inh 20.
For Cc1cccc(CS(=O)(=O)c2ncc(Cl)c(C(=O)Nc3nnc(C(C)C)s3)n2)c1 the results were Pemphigus Ab inh 93*, SUMO1-SIM PPI -6, DNMT1 inh 4 and HCV NS3 hel inh 6.
`Nc1c(N=Nc2cccc(Cl)c2)c(=O)[nH]n1-c1ccccc1` gave Pemphigus Ab inh 94, SUMO1-SIM PPI -11, UHRF1 MBD2 ctr -2, DNMT1 inh -6, MBD2 DNA inh 1 and HCV NS3 hel inh 1.
O=C(NCCCCc1ccccc1)C12CN(Cc3ccccc3)CC1C(c1cccc([N+](=O)[O-])c1)=NO2 (stereo not given) was read as Pemphigus Ab inh 97, SUMO1-SIM PPI -13, UHRF1 MBD2 ctr 1, DNMT1 inh 8, MBD2 DNA inh 0 and HCV NS3 hel inh -13.
For O=C(NC1CCN(C(=S)NCc2ccco2)CC1)C12CC3CC(CC(C3)C1)C2 the results were Pemphigus Ab inh 89, SUMO1-SIM PPI -3, UHRF1 MBD2 ctr -1, DNMT1 inh -6, MBD2 DNA inh 1 and HCV NS3 hel inh 11.
Screening CCOC(=O)C1(CC2CCCCO2)CCN(S(=O)(=O)c2ccc(OC)cc2)CC1 (stereo not given) returned Pemphigus Ab inh 98, SUMO1-SIM PPI 2, UHRF1 MBD2 ctr -2, DNMT1 inh 0, MBD2 DNA inh -1 and HCV NS3 hel inh -8.
COc1ccc(OC)c(/C=N/NC(=S)NCCc2ccccc2)c1 was read as Pemphigus Ab inh 62*, SUMO1-SIM PPI 1, UHRF1 MBD2 ctr -2, DNMT1 inh -2, MBD2 DNA inh 3 and HCV NS3 hel inh -14.
`COc1cc(/C=N/NC(=O)c2nnn(-c3nonc3N)c2C(C)C)ccc1OCc1ccc(F)cc1` gave SUMO1-SIM PPI -6, UHRF1 MBD2 ctr 21*, DNMT1 inh -15, MBD2 DNA inh 10 and HCV NS3 hel inh -15.
Cc1ccccc1NC(=S)c1ccc2ccccc2n1 was read as Pemphigus Ab inh 79*, SUMO1-SIM PPI -8, UHRF1 MBD2 ctr 4, DNMT1 inh -4, MBD2 DNA inh 4 and HCV NS3 hel inh 1.
`Cc1cc(C(=O)NP(=O)(N2CCOCC2)N2CCOCC2)c(C)n1-c1ccc(Br)cc1` gave Pemphigus Ab inh 95, SUMO1-SIM PPI -1, UHRF1 MBD2 ctr 21*, DNMT1 inh 3, MBD2 DNA inh 6 and HCV NS3 hel inh 11.
`O=c1c2ccc([N+](=O)[O-])cc2ncn1CCOc1ccccc1` gave Pemphigus Ab inh 118, SUMO1-SIM PPI -19, UHRF1 MBD2 ctr -2, DNMT1 inh -9, MBD2 DNA inh 1 and HCV NS3 hel inh -6.
Cc1cc(=O)[nH]c2c1cnn2Cc1ccccc1 was read as SUMO1-SIM PPI 0, UHRF1 MBD2 ctr 1, DNMT1 inh 8, MBD2 DNA inh -2 and HCV NS3 hel inh 3.
O=C(O)c1ccc(NC(=S)NC(=O)c2ccc(-c3ccccc3)cc2)cc1 was read as Pemphigus Ab inh 31*, SUMO1-SIM PPI 6, UHRF1 MBD2 ctr -1, DNMT1 inh -3, MBD2 DNA inh 1 and HCV NS3 hel inh 13.
`CCOC(=O)c1sc(N/N=C/c2ccccc2)nc1C` gave Pemphigus Ab inh 103, SUMO1-SIM PPI 0, UHRF1 MBD2 ctr 0, DNMT1 inh 4, MBD2 DNA inh -3 and HCV NS3 hel inh -9.
For COc1cccc2c1C(=O)c1c(O)c3c(c(O)c1C2=O)C[C@@](O)(C(=O)CO)C[C@@H]3O[C@H]1C[C@H](N)[C@H](O)[C@H](C)O1 the results were SUMO1-SIM PPI -28, UHRF1 MBD2 ctr 94*, DNMT1 inh -177, MBD2 DNA inh 110* and HCV NS3 hel inh 8.
OCc1ccccc1-c1nc(NCC2CC2)nc2ccsc12 was read as SUMO1-SIM PPI -1, UHRF1 MBD2 ctr -2, DNMT1 inh 4 and MBD2 DNA inh -3.
CCOc1ccc(N(CC)S(=O)(=O)c2ccc3c(c2)n(C)c(=O)c(=O)n3C)cc1 was read as Pemphigus Ab inh -11*, SUMO1-SIM PPI 2, UHRF1 MBD2 ctr 6, DNMT1 inh -2, MBD2 DNA inh 5 and HCV NS3 hel inh -4.
`CC(NC(=O)c1ccc(S(=O)(=O)N(C)C)cc1)c1ccccc1` (stereo not given) gave SUMO1-SIM PPI 3, UHRF1 MBD2 ctr 21*, DNMT1 inh -1, MBD2 DNA inh 7 and HCV NS3 hel inh -5.
For CC(C)(C)c1ccc(S(=O)(=O)NNC(=O)C2CCN(Cc3cccc(F)c3)CC2)cc1 the results were Pemphigus Ab inh 100, SUMO1-SIM PPI -1, UHRF1 MBD2 ctr 24*, DNMT1 inh 0, MBD2 DNA inh -3 and HCV NS3 hel inh -4.
For c1coc(CSSCc2ccco2)c1 the results were SUMO1-SIM PPI 14, UHRF1 MBD2 ctr 83*, DNMT1 inh 101* and MBD2 DNA inh 32*.
Screening CCn1c(SCC(=O)n2c(C)c(C)c3ccccc32)nnc1-c1ccco1 returned Pemphigus Ab inh 79*, SUMO1-SIM PPI 1, UHRF1 MBD2 ctr -1, DNMT1 inh -4, MBD2 DNA inh -1 and HCV NS3 hel inh 6.
Screening O=C1N=c2ccccc2=C1c1sc(Nc2cccc(O)c2)nc1O returned Pemphigus Ab inh 113, SUMO1-SIM PPI -1, UHRF1 MBD2 ctr -2, DNMT1 inh -4, MBD2 DNA inh -1 and HCV NS3 hel inh -11.
Screening O=C(CC1CCCC1)Nc1nc2ccccc2[nH]1 returned SUMO1-SIM PPI 2, UHRF1 MBD2 ctr 0, DNMT1 inh 4, MBD2 DNA inh 1 and HCV NS3 hel inh 2.
`CCOc1ccc(NC(=O)c2ccc(NC(=O)CSc3nc4ccccc4c(=O)[nH]3)cc2)cc1` gave Pemphigus Ab inh 81*, SUMO1-SIM PPI 0, UHRF1 MBD2 ctr -1, DNMT1 inh 38, MBD2 DNA inh 0 and HCV NS3 hel inh -7.
